# Assay results gathered from unrelated publications.
# Compare with care: the assays were run in different laboratories.
# Effect on: cell growth or viability
SMILES,cell line,technique,concentration,time,endpoint,value
O=C(N[C@@H](CSCc1ccc([N+](=O)[O-])cc1)C(=O)NO)c1ccccc1,HCC4006,MTT,,48 h,IC50,10000 nM
Nc1nc(S)nc(O)c1N=Cc1cn(-c2ccccc2)nc1-c1ccc([N+](=O)[O-])cc1,CCRF-CEM,,,48 h,CC50,> 40 µM
O=C(N[C@@H](CSCc1nc2cc([N+](=O)[O-])ccc2[nH]1)C(=O)NO)c1ccccc1,HCC4006,MTT,,48 h,IC50,< 500000 nM
C[C@H](Nc1ccc2c(c1)OCCn1cc(N3C(=O)OC[C@H]3C(F)F)nc1-2)C(N)=O,HCC202,ATP luminescence,,5 days,EC50,15.4 nM
Nc1nc(S)nc(O)c1N=Cc1cn(-c2ccccc2)nc1-c1ccc(Cl)cc1,CCRF-CEM,,,24 h,CC50,15.1 µM
C=C(NC(=O)C(=C)NC(=O)c1csc(C2=N[C@@H]3c4csc(n4)[C@H]4NC(=O)c5csc(n5)[C@H]([C@](C)(O)[C@@H](C)O)NC(=O)[C@H]5CSC(=N5)/C(=C/C)NC(=O)[C@H]([C@@H](C)O)NC(=O)c5csc(n5)[C@]3(CC2)NC(=O)[C@H](C)NC(=O)C(=C)NC(=O)[C@H](C)NC(=O)[C@H]([C@@H](C)CC)N[C@@H]2C=Cc3c([C@H](C)O)cc(nc3[C@H]2O)C(=O)O[C@@H]4C)n1)C(N)=O,ES-2,,,,EC50,1200 nM
Cc1nc(Nc2ncc(C(=O)Nc3c(C)cccc3Cl)s2)cc(N2CC[C@H](O)C2)n1,CCRF-CEM,ATP luminescence,10 µM,72 h,inhibition,14%
Nc1nc(S)nc(O)c1N=Cc1cn(-c2ccccc2)nc1-c1ccccc1,CCRF-CEM,,,48 h,CC50,< 20 µM
CN1CCC(NC2CCc3[nH]c4c(C(N)=O)ccc(-c5ccccc5Cl)c4c3C2)CC1 (stereo not drawn),RKO,,,96 h,IC50,0.17 nM
CC(=O)ON=C1C=CC(=C(C#N)c2ccccc2)C=C1,HDF-1,MTT,,24 h,IC50,27.4 µg/mL
COc1cccc2c1C(=O)c1c(O)c3c(c(O)c1C2=O)C[C@@](O)(C(=O)CO)C[C@@H]3O[C@H]1C[C@H](N)[C@H](O)[C@H](C)O1,RKO,,,96 h,IC50,4.73 nM
COc1ccc(-c2nn(-c3ccccc3)cc2C=Nc2c(N)nc(S)nc2O)cc1,CCRF-CEM,,,48 h,CC50,< 20 µM
